Published values pooled from the literature.
Compare with care: the assays were run in different laboratories.
Target: Activin receptor type-2B (ACVR2B, Homo sapiens, UniProt Q13705)

Structure (SMILES) | read-out | method | tested at | remaining binding [%]
Cc1cnc(Nc2ccc(C(=O)N3CCC(N4CCCC4)CC3)cc2)nc1-c1cc2ccccc2s1 | binding | competition with immobilised ligand | 1 µM | 61
CN(C)CC#Cc1ccc(OCCCc2sc(N3CCc4cccc(C(=O)Nc5nc6ccccc6s5)c4C3)nc2C(=O)O)c(F)c1 | cell-free assay | competition with immobilised ligand | 1 µM | 100
Cc1cnn2ncc(-c3ccnc(N(C)C)n3)c2c1 | binding | competition with immobilised ligand | 1 µM | 100
CC(=O)N1CCC(c2ccc(C(=O)NC(=N)N)cc2C(F)(F)F)CC1 | binding | competition with immobilised ligand | 1 µM | 100
CN(CCCC(F)(F)F)c1nccc(-c2cnn3ncccc23)n1 | binding |  | 1 µM | 100
CNC(=O)[C@@H]1CC[C@@H](n2c(-c3ccc4cnccc4c3)nc3ccc(C(=O)NCc4cccc(C(N)=O)c4)cc32)C1 | binding | competition with immobilised ligand | 1 µM | 100
O=C(c1ccc(Nc2ncc(Cl)c(-c3ccc(Cl)s3)n2)cc1)N1CCC(N2CCCC2)CC1 | binding | competition with immobilised ligand | 1 µM | 77
FC(F)(F)Oc1cccc(-c2cnc3ccc(-c4ccncc4)nn23)c1 | cell-free assay | competition with immobilised ligand | 5 µM | 46
O=C(NCCCN1CCOCC1)c1ccc(Nc2nccc(-c3cc4ccccc4s3)n2)cc1 | binding | competition with immobilised ligand | 1 µM | 89
c1cncc(-c2cccc(Nc3nccc(NC4CCCCC4)n3)c2)c1 | binding | competition with immobilised ligand | 10 µM | 85
Cc1nc(C2CCN(C(=O)c3ccc(OC(F)(F)F)cc3N)CC2)c2ncc(N3CCN(C)CC3)cc2n1 | cell-free assay | competition with immobilised ligand | 1 µM | 100
C[C@@H]1CCN(c2nccc(-c3cnn4ncccc34)n2)C1 | binding |  | 1 µM | 100
O=C(NCC1CCOCC1)c1n[nH]cc1NC(=O)c1c(F)cccc1F | binding | competition with immobilised ligand | 1 µM | 98
COc1ncc2cc3ccccc3nc2c1C#N | binding | competition with immobilised ligand | 5 µM | 90
CN(C)c1nccc(-c2cnn3ncccc23)n1 | binding | competition with immobilised ligand | 1 µM | 85
CN(C)C(=O)Cn1cc(-c2nc(C3(c4ccc(-c5cnc(N)nc5)cc4)CC3)no2)cn1 | binding | competition with immobilised ligand | 1 µM | 96
F[C@@H]1CCN(c2nccc(-c3cnn4ncccc34)n2)C1 | binding |  | 1 µM | 100
COc1cc(-c2cn(C3CCc4ccccc4N(CC(F)(F)F)C3=O)nn2)ccc1-n1ccc(C)n1 (centres unmarked) | binding | competition with immobilised ligand | 1 µM | 100
N[C@@H]1CCN(c2nccc(-c3cnn4ncccc34)n2)C1 | binding |  | 1 µM | 100
O=C1CCc2cc(Nc3cc(OC4CCOCC4)c([N+](=O)[O-])cc3Cl)ccc2N1 | cell-free assay | competition with immobilised ligand | 1 µM | 89
